We go through 98 molecules from ChEMBL document CHEMBL4513216, “Probing the Open Global Health Chemical Diversity Library for Multistage-Active Starting Points for Next-Generation Antimalarials” (ACS Infect Dis, 2020).

A short description of the data set: Toxicity liver stage against HepG2, at 10uM. The data set is classed as cell-based. Also noted: test concentration 10 uM, cell line HepG2-A16-CD81EGFP. To be noted: human, HepG2-A16-CD81EGFP cells; read-out: INHIBITION
In a few lines: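 Uninfected HepG2-A16-CD81EGFP cells, 3 × 10^3 per well, 1536-well, plated on prespotted compound at 10 μM final, parasite-free screening media added to match infected plates; puromycin 10 μM positive, DMSO 0.5% negative; run in parallel with 48 h PbLuc assay at 37 °C, 5% CO2; viability by CellTiter-Glo luminescence, normalized to controls.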
On to `O=c1ncn(-c2ccccc2F)c2ncccc12`, for which the cytotoxicity at 10 µM was -2.26%.
Consider `CCCN(CCC)C1(Cc2cc(-c3cccc(O)c3)on2)COC1`, for which the cytotoxicity at 10 µM was -1.19%.
Consider `O=C(Cc1ccccc1)NC[C@H]1Cn2ccnc2CO1`, for which the cytotoxicity at 10 µM was found to be 0.148%.
The same measure for `CC(C)CCc1n[nH]c(C(=O)O)c1Cl`: -5.47%; for `CC(C)NC(=O)CNC(=O)N1CCc2c([nH]c3ccc(Cl)cc23)C1`: 7.15%; for `COCCN1C[C@@H]2CN(S(=O)(=O)c3cccs3)C[C@@H]2C1=O`: 0.258%.
As to `Cc1cccc(CN2C[C@@H]3OCCN(C)[C@@H]3C2)n1`, the cytotoxicity at 10 µM stood at 1.73%.
With `COCc1ncn2c1CN(C(=O)Nc1ccccc1)CC2`, the cytotoxicity at 10 µM amounted to 0.763%.
On to `Cn1cccc1CN1CCc2ncnc(-c3cccnc3)c2CC1`, for which the cytotoxicity at 10 µM is 9.03%.
As for `COCCO[C@H]1CCN(C(=O)c2ccco2)[C@H]1Cc1cnn(C)c1`, the cytotoxicity at 10 µM stood at 2.4%.
Consider `O=C(c1ccccc1)N1CC[C@H]2C[C@@H](c3nccs3)O[C@@H]2C1`, for which the cytotoxicity at 10 µM was -5.44%.
The same measure for `Cc1cccc(CSc2ncc(Br)c(C(=O)O)n2)c1`: -9.41%; for `Cc1ccc(-c2cc(C(=O)O)sn2)cc1`: 2.2%; for `CCCc1nnsc1C(=O)NCC1CCN(S(C)(=O)=O)CC1`: -19.7%.
The figure for `Cn1c(SCC(N)=O)nnc1-c1csc2c1CCCC2` is 36.2%.
In the case of `Cc1cnc(CCNC(=O)C2CCN(S(=O)(=O)c3ccc(F)cc3)C2)s1` (stereo not drawn), the cytotoxicity at 10 µM stood at 2.56%.
The figure for `CNc1nccnc1C1CN(C(=O)c2cc[nH]n2)CCO1` (stereo not drawn) is -12.3%; for `COCCNC(=O)c1cc(C)nc(C2CCN(C)CC2)n1` it is -2.48%.
The same measure for `CCC(=O)N1CCC(c2nc3c(c(NC)n2)CN(C)CC3)C1` (stereo not drawn): -3.74%.
The same measure for `O=C(CC1CCCC1)N1CCOC(c2nc(-c3ncccn3)no2)C1` (stereo not drawn): -13.2%; for `CNC(=O)Nc1cnc2cc(Cl)ccc2c1O`: -30%.
In the case of `Cc1nccn1-c1cncc(C2CCCN2Cc2cccnc2)n1` (stereo not drawn), the cytotoxicity at 10 µM is -20.4%.
The figure for `O=C(CSc1nnc(N2CCCC2)s1)NC(=O)Nc1ccccc1` is 3.59%; for `CCOC(C)c1nc(COc2nc(C)no2)cs1` (stereo not drawn) it is -1.64%; for `COc1ccccc1C1(CNc2cn[nH]c(=O)c2Cl)CC1` it is 54.8%.
As for `CN1CCN(C2CCN(Cc3cn4ccccc4n3)CC2)C1=O`, the cytotoxicity at 10 µM came out at 19.1%.
For the molecule `Cc1cccc(N2CCC(NC(C)c3cccs3)CC2)n1` (stereo not drawn), the cytotoxicity at 10 µM is -17.2%.
Consider `Cc1[nH]ncc1CCCNC(=O)N1CCN2CCCCC2C1` (stereo not drawn), for which the cytotoxicity at 10 µM was determined as 5.8%.
In the case of `Cc1ccc(C)c(Oc2ccc(CNC(=O)C3CNC(=O)N3)cn2)c1` (stereo not drawn), the cytotoxicity at 10 µM was found to be 0.577%.
On to `Cc1ccc(CN(C)C(=O)CN2CCc3ccccc3C2)o1`, for which the cytotoxicity at 10 µM is -6.9%.
Turning to `COc1ncnc(N(C)C)c1NC(=O)c1cscc1C`, the cytotoxicity at 10 µM was -1.7%.
`FC(F)(F)Sc1ccccc1NCc1nc(C2CC2)no1`: the cytotoxicity at 10 µM is 0.858%.
For the molecule `Cc1ccc(N2CCCC(N(C)c3nn4cc(C)nc4s3)C2)nn1` (stereo not drawn), the cytotoxicity at 10 µM is 8.45%.
The figure for `CNS(=O)(=O)c1ccccc1N1CCN(C(=O)C(C)C)CC1` is 4%.
The figure for `Cc1nn(C)c(N(C)C)c1CNCc1cccc(Br)c1` is -7.98%; for `CCOCCNC(=O)Nc1cccc(-c2nccn2C)c1` it is -3.26%; for `CC(=O)N1CCN(C(=O)C(C)OCC(F)(F)F)CC1` (stereo not drawn) it is -10.8%.
As for `CC(C)C(C(=O)N1CCCN(Cc2cscn2)CC1)n1cncn1` (stereo not drawn), the cytotoxicity at 10 µM is -2.1%.
The same measure for `Cc1cccc(C(=O)N2CCN(c3ccccc3F)CC2)n1`: 1.83%; for `COC(=O)C(C)(C)NC(=O)C1CC(=O)N(CC(C)C)C1` (stereo not drawn): -152%.
For the molecule `N#Cc1ncn(CCC(=O)Nc2cc(Cl)ccc2Cl)n1`, the cytotoxicity at 10 µM was -161%.
With `Clc1cncc(N2CCCC2c2nnc3n2CCCCC3)n1` (stereo not drawn), the cytotoxicity at 10 µM is -7.44%.
The figure for `CCC(NC(=O)Nc1ccc(OC)c(C)c1)c1noc(C)n1` (stereo not drawn) is -12%.
Turning to `O=C(Nc1cc(C2CCOCC2)[nH]n1)c1cscn1`, the cytotoxicity at 10 µM was -7.84%.
The figure for `CN(C(=O)CCOc1ccccc1)C1CCN(CC2CCOC2)CC1` (stereo not drawn) is -7.7%; for `c1cnc(N2CCC(NCc3cnc(C4CCC4)s3)CC2)nc1` it is 4.24%; for `Cc1cc2c(cc1C)C(NC1CC1)CCCO2` (stereo not drawn) it is 4.57%.
As to `CC(C)S(=O)(=O)Cc1cccc(NC(=O)c2ccc[nH]2)c1`, the cytotoxicity at 10 µM is -0.118%.
Take `CC(C)c1nc(C2CCCN2c2cnc3ccccc3n2)no1` (stereo not drawn): the cytotoxicity at 10 µM is -3.13%.
On to `Cc1csc2ncc(-c3ccnc(N4CCC[C@@H]4CO)n3)c(=O)n12`, for which the cytotoxicity at 10 µM is -11.3%.
The figure for `CCCn1ncnc1C(C)NC(=O)C1CCN(C(=O)C2CC2)CC1` (stereo not drawn) is -147%.
As for `COc1ccccc1[C@@H]1CN(Cc2ccncc2)C[C@H]1C(=O)O`, the cytotoxicity at 10 µM is -4.23%.
The same measure for `COc1cc2c(cc1CN1CCC3(CCCN(C)C3=O)C1)OCCO2` (stereo not drawn): 6.33%.
The figure for `CC(C)(CN1CCC2(CCNCC2)CC1)N1CCOCC1` is -148%.
The same measure for `Cc1nn(CCN2CCSCC2)cc1CNCC1CC1`: -7.03%; for `CC(=O)N1CCN(C(=O)c2snnc2C)[C@H]2CS(=O)(=O)C[C@H]21`: -0.145%.
On to `Cc1cccc(CN2C(=O)OCC2CO)c1F` (stereo not drawn), for which the cytotoxicity at 10 µM was -2.13%.
With `Cc1c(C(=O)N2CCC(O)(CN(C)C)C2)c2cc(O)ccc2n1C` (stereo not drawn), the cytotoxicity at 10 µM was -120%.
The same measure for `O=C(NCc1csc(-c2cccs2)n1)C1NCCc2[nH]cnc21` (stereo not drawn): -0.798%.
`Cc1cnc(N2CCCC3(CCOCC3)C2)nc1`: the cytotoxicity at 10 µM was -116%.
As to `CC(C)C[C@H]1CN(c2nc3c(cc2C(N)=O)CCC3)CC[C@@]1(C)O`, the cytotoxicity at 10 µM was -4.51%.
The figure for `O=C(CC1COCCN1)N1CCCN(C2Cc3ccccc3C2)CC1` (stereo not drawn) is -139%; for `O=C(c1scc2c1OCCO2)N1CCOC(Cc2cccc(F)c2)C1` (stereo not drawn) it is 4.78%; for `CCn1c(Cn2cncn2)nnc1C1CCN(Cc2ccncc2)CC1` it is 12.3%.
The same measure for `Cc1cc(F)ccc1OC1(C(=O)O)CCN(Cc2ccncc2)CC1`: -8.31%.
The same measure for `Cc1ccc([C@@H]2CN(S(=O)(=O)C(C)C)C[C@H]2N(C)C)cc1`: -0.368%.
As to `NC(=O)CSc1nccc(-c2ccc3c(c2)OCO3)n1`, the cytotoxicity at 10 µM is -7.38%.
Regarding `Cc1nc(C)c(CN2CCC(N(C)Cc3nnc(C4CC4)o3)C2)s1` (stereo not drawn), the cytotoxicity at 10 µM was -4.18%.
Turning to `Cc1nc(C(C)C)sc1C(=O)NCCn1nc2ccccn2c1=O`, the cytotoxicity at 10 µM was -12%.
For `NC(=O)C1CN(C(=O)Nc2ccc(SC(F)(F)F)cc2)CCO1` (stereo not drawn), the cytotoxicity at 10 µM is -12.9%.
As to `COc1c(C2CCCN2Cc2nc(-c3ccco3)no2)c(C)nn1C` (stereo not drawn), the cytotoxicity at 10 µM is -10.2%.
Take `COc1ccnc(N2CCN(C(=O)c3ccn(C)c(=O)c3)CC2)n1`: the cytotoxicity at 10 µM is -13.7%.
The figure for `COc1c(CNCc2cccc(Cn3cncn3)c2)c(C)nn1C` is -11.2%.
The figure for `Cc1nn(CC(C)C)c(N(C)C)c1CNCc1ccccc1CO` is -15.2%; for `Cc1nn(C)c(N(C)C)c1CNCCS(C)(=O)=O` it is -17.4%.
The figure for `CN(Cc1ccc(F)cc1)C(=O)NCc1nnc2n1CCC2` is -17.8%; for `COc1ccc(-c2cnc(CN3CCCC3Cn3cccn3)o2)cc1` (stereo not drawn) it is -5.71%.
In the case of `CC(C)c1noc(CCC(=O)NCC2CCC(C(N)=O)CC2)n1` (stereo not drawn), the cytotoxicity at 10 µM was -31.6%.
The figure for `CCS(=O)(=O)c1ccccc1C(=O)N1CCCC(n2cccn2)C1` (stereo not drawn) is -29.9%; for `CCc1nc(C2CCCN2C(=O)c2ccc3c(c2)[nH]c(=O)n3C)no1` (stereo not drawn) it is 1.04%.
The same measure for `Cc1cc(C)n(CC2CN(c3ncnc4[nH]ccc34)CCO2)n1` (stereo not drawn): -6.88%; for `CCCc1nc(CN2CCc3c(ncn3C3CC3)C2)cs1`: -0.0225%; for `CCCc1nc(C)c(C(=O)NCCN2CCCCC2)s1`: -0.906%.
The same measure for `Cc1noc(C2CCCN(C(=O)c3ccc(F)cc3F)C2)n1` (stereo not drawn): 2.01%.
Consider `O=C(c1ccccn1)N1CCC(Nc2cccnn2)CC1`, for which the cytotoxicity at 10 µM was -0.121%.
Regarding `Cc1cnn(CC2CCCCN2Cc2cc(C)on2)c1` (stereo not drawn), the cytotoxicity at 10 µM was -5.36%.
The figure for `Cc1nn2cccnc2c1C(=O)N1CCCC(n2ccnc2)C1` (stereo not drawn) is -4.62%; for `CCNc1cc2c(nn1)CCN(C(=O)c1ccc(CNC(C)=O)o1)C2` it is -10.8%.
For the molecule `CC(Cn1cccn1)NC(=O)NCc1cccnc1OC1CCCC1` (stereo not drawn), the cytotoxicity at 10 µM is 4.86%.
The same measure for `Cc1nc(C)n(CC2CCCCN2CCC(=O)Nc2cc(C)on2)n1` (stereo not drawn): -2.86%.
On to `COc1ccc(CN(C)CC2CCCN2c2cccnn2)cc1F` (stereo not drawn), for which the cytotoxicity at 10 µM was found to be 4.48%.
The figure for `CNC(=O)[C@@H](c1ccccc1OC)N1CCC[C@H]1C(=O)NC(C)(C)C` is -6.67%.
The same measure for `CCS(=O)(=O)N1CCCC2(CCCN2Cc2cccc(F)c2)C1` (stereo not drawn): -141%; for `O=C(N1CCOCC1)[C@@]12CCO[C@@H]1CCN(CCN1CCCCC1)C2`: -3.78%.
The same measure for `Cc1ccc(S(=O)(=O)NC(C)(C)CN)c(F)c1`: -8.73%.
Take `O=C(c1ccccc1)N1CCC2(CCCN2c2ncccn2)CC1`: the cytotoxicity at 10 µM is -127%.
In the case of `CN(C)S(=O)(=O)N1C[C@@H]2C[C@H](C(=O)Nc3ccccc3)[C@H](C1)O2`, the cytotoxicity at 10 µM worked out at 5.86%.
The same measure for `O=C(Nc1ccc(F)cc1)N1C[C@@H]2CC[C@H]1CN(Cc1cccnc1)C2`: -13.4%.
